Results reported in ChEMBL document CHEMBL5058577, “EUbOPEN Chemogenomics Library 2 (Multiplex)” (2022).

Tested on: HEK-293T
Assay: Multiplex assay against HEK293T
Assay type: toxicity, cell-based
Details: human
How it was run: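 Hoechst33342, BioTracker Green Microtubule Cytoskeleton Dye, MitoTracker Red and Annexin V Alexa Fluor 680 were added to live cells at seeding, and imaging on a CQ1 microscope at 37°C and 5% CO2 followed compound addition. Gating by CellPathfinder machine learning separated cells into Hoechst high-intensity objects or normal cells, then normal cells into healthy, pyknosed or fragmented nuclei, then pyknosed cells into mitotic or apoptotic. Per cents of healthy-nucleus cells are reported for the tubulin, mitochondrial-mass and membrane-permeability phenotypes.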

[1] = 12 h, 1 µM, compound concentration 1 uM, replicate 1
[2] = 12 h, 1 µM, compound concentration 1 uM, replicate 2
[3] = 12 h, 10 µM, compound concentration 10 uM, replicate 1
[4] = 12 h, 10 µM, compound concentration 10 uM, replicate 2
[5] = 24 h, 1 µM, compound concentration 1 uM, replicate 1
[6] = 24 h, 1 µM, compound concentration 1 uM, replicate 2
[7] = 24 h, 10 µM, compound concentration 10 uM, replicate 1
[8] = 24 h, 10 µM, compound concentration 10 uM, replicate 2
[9] = 48 h, 1 µM, compound concentration 1 uM, replicate 1
[10] = 48 h, 1 µM, compound concentration 1 uM, replicate 2
[11] = 48 h, 10 µM, compound concentration 10 uM, replicate 1
[12] = 48 h, 10 µM, compound concentration 10 uM, replicate 2

## O=C1[C@H](Cc2ccc(O)cc2)N2C(=O)CCN(C(=O)NCc3ccccc3)[C@H]2CN1Cc1cccc2ccccc12
[1]
  Population Apoptotic (%): 44%
  Population Fragmented Nuclei (%): 6%
  Population Healthy Nuclei (%): 80%
  Population Hoechst High Intensity Objects (%): 6%
  Population Membrane Permeable-Phenotype (%): 0%
  Population Mitochondria Different-Phenotype (%): 54%
  Population Mitotic Cells (%): 55%
  Population Normal (%): 93%
  Population Pyknosed Nuclei (%): 12%
  Population Tubulin-Different-Phenotype (%): 46%
  Total Cell Count: 374
[2]
  Population Apoptotic (%): 46%
  Population Fragmented Nuclei (%): 7%
  Population Healthy Nuclei (%): 78%
  Population Hoechst High Intensity Objects (%): 8%
  Population Mitochondria Different-Phenotype (%): 68%
  Population Mitotic Cells (%): 53%
  Population Normal (%): 91%
  Population Pyknosed Nuclei (%): 13%
  Population Tubulin-Different-Phenotype (%): 33%
  Total Cell Count: 259
[3]
  Population Apoptotic (%): 68%
  Population Fragmented Nuclei (%): 5%
  Population Healthy Nuclei (%): 74%
  Population Hoechst High Intensity Objects (%): 11%
  Population Membrane Permeable-Phenotype (%): 0%
  Population Mitochondria Different-Phenotype (%): 90%
  Population Mitotic Cells (%): 31%
  Population Normal (%): 88%
  Population Pyknosed Nuclei (%): 20%
  Population Tubulin-Different-Phenotype (%): 76%
  Total Cell Count: 340
[4]
  Population Apoptotic (%): 60%
  Population Healthy Nuclei (%): 82%
  Population Hoechst High Intensity Objects (%): 14%
  Population Mitochondria Different-Phenotype (%): 93%
  Population Mitotic Cells (%): 40%
  Population Normal (%): 85%
  Population Pyknosed Nuclei (%): 11%
  Population Tubulin-Different-Phenotype (%): 67%
  Total Cell Count: 257
[5]
  Population Apoptotic (%): 23%
  Population Fragmented Nuclei (%): 7%
  Population Healthy Nuclei (%): 80%
  Population Hoechst High Intensity Objects (%): 7%
  Population Membrane Permeable-Phenotype (%): 0%
  Population Mitochondria Different-Phenotype (%): 49%
  Population Mitotic Cells (%): 76%
  Population Normal (%): 92%
  Population Pyknosed Nuclei (%): 11%
  Population Tubulin-Different-Phenotype (%): 38%
  Total Cell Count: 470
[6]
  Population Apoptotic (%): 55%
  Population Fragmented Nuclei (%): 8%
  Population Healthy Nuclei (%): 77%
  Population Hoechst High Intensity Objects (%): 8%
  Population Mitochondria Different-Phenotype (%): 47%
  Population Mitotic Cells (%): 45%
  Population Normal (%): 91%
  Population Pyknosed Nuclei (%): 14%
  Population Tubulin-Different-Phenotype (%): 24%
  Total Cell Count: 305
[7]
  Population Apoptotic (%): 68%
  Population Fragmented Nuclei (%): 7%
  Population Healthy Nuclei (%): 75%
  Population Hoechst High Intensity Objects (%): 11%
  Population Membrane Permeable-Phenotype (%): 0%
  Population Mitochondria Different-Phenotype (%): 94%
  Population Mitotic Cells (%): 31%
  Population Normal (%): 88%
  Population Pyknosed Nuclei (%): 16%
  Population Tubulin-Different-Phenotype (%): 65%
  Total Cell Count: 278
[8]
  Population Apoptotic (%): 74%
  Population Fragmented Nuclei (%): 9%
  Population Healthy Nuclei (%): 77%
  Population Hoechst High Intensity Objects (%): 14%
  Population Mitochondria Different-Phenotype (%): 95%
  Population Mitotic Cells (%): 25%
  Population Normal (%): 85%
  Population Pyknosed Nuclei (%): 12%
  Population Tubulin-Different-Phenotype (%): 70%
  Total Cell Count: 249
[9]
  Population Apoptotic (%): 30%
  Population Fragmented Nuclei (%): 14%
  Population Healthy Nuclei (%): 78%
  Population Hoechst High Intensity Objects (%): 4%
  Population Membrane Permeable-Phenotype (%): 0%
  Population Mitochondria Different-Phenotype (%): 34%
  Population Mitotic Cells (%): 69%
  Population Normal (%): 95%
  Population Pyknosed Nuclei (%): 6%
  Population Tubulin-Different-Phenotype (%): 26%
  Total Cell Count: 730
[10]
  Population Apoptotic (%): 50%
  Population Fragmented Nuclei (%): 11%
  Population Healthy Nuclei (%): 81%
  Population Hoechst High Intensity Objects (%): 3%
  Population Mitochondria Different-Phenotype (%): 29%
  Population Mitotic Cells (%): 50%
  Population Normal (%): 96%
  Population Pyknosed Nuclei (%): 7%
  Population Tubulin-Different-Phenotype (%): 19%
  Total Cell Count: 472
[11]
  Population Apoptotic (%): 71%
  Population Fragmented Nuclei (%): 8%
  Population Healthy Nuclei (%): 79%
  Population Hoechst High Intensity Objects (%): 10%
  Population Membrane Permeable-Phenotype (%): 0%
  Population Mitochondria Different-Phenotype (%): 94%
  Population Mitotic Cells (%): 28%
  Population Normal (%): 89%
  Population Pyknosed Nuclei (%): 11%
  Population Tubulin-Different-Phenotype (%): 63%
  Total Cell Count: 297
[12]
  Population Apoptotic (%): 57%
  Population Fragmented Nuclei (%): 11%
  Population Healthy Nuclei (%): 73%
  Population Hoechst High Intensity Objects (%): 20%
  Population Mitochondria Different-Phenotype (%): 88%
  Population Mitotic Cells (%): 42%
  Population Normal (%): 79%
  Population Pyknosed Nuclei (%): 14%
  Population Tubulin-Different-Phenotype (%): 72%
  Total Cell Count: 232
